Measured values of several laboratories.
Compare with care: the assays were run in different laboratories.

With `O=C(O)C1=Cc2cc3ccc(cc4nc(cc5c(-c6ccccc6)c(C(=O)O)c(c(C(=O)O)c1n2)n5C(=O)O)C=C4)[nH]3` the logD was 0.0277 (shake flask; aqueous buffer; pH 9).
`Cc1c(C(=O)NN2CCCCC2)nc(-c2ccc(Cl)cc2Cl)n1-c1ccc(OS(=O)(=O)CCC(F)(F)F)cc1` gave a logD of 4.9 (shake flask; aqueous buffer; pH 7.4).
With `COC(=O)[C@H](Cc1c[nH]cn1)NC(=O)CN(CC(=O)O)Cc1ccccc1` the logD was -2.05 (shake flask; PBS; 2 h; pH 7.4).
With `COCCCCCCOc1ccc(C2=N[C@@](C)(C(=O)O)CS2)c(O)c1` the logD was 0.95 (shake flask; aqueous buffer; pH 7.4).
For `CC(C)CN(C[C@@H](O)[C@H](Cc1ccccc1)NC(=O)O[C@H]1CO[C@H]2OCC[C@H]21)S(=O)(=O)c1ccc(N)cc1`, the logD was 2.84 (shake flask; PBS; pH 7.4).
With `Cc1noc([C@H](Cc2c[nH]cn2)NC(=O)CN(CCCc2ccccc2)CC(=O)O)n1` the logD was -0.84 (shake flask; PBS; 2 h; pH 7.4).
`N#Cc1c[nH]c2c(C(=O)N3CCN(CCc4ccc(F)cc4)CC3)cccc12` has a logD of 3.5 (shake flask; aqueous buffer; pH 7.4).
For `Cc1c(C(=O)NC2CCC(O)CC2)nc(-c2ccc(Cl)cc2Cl)n1-c1ccc(OS(=O)(=O)CCC(F)(F)F)cc1` (stereo not drawn), the logD was 4.2 (shake flask; aqueous buffer; pH 7.4).
With `COc1cc2c(cc1OC)CN(CCCCn1ccc3c(OCC[18F])cccc31)C2` the logD was 2.43 (shake flask; aqueous buffer; pH 7.4).
With `Cc1c(C(=O)NN2CCCCC2)nc(-c2ccc(Cl)cc2Cl)n1-c1ccc(OS(=O)(=O)CCCF)cc1` the logD was 4.15 (shake flask; aqueous buffer; pH 7.4).
The logD of `CCCCc1nc2c(N)nc3ccccc3c2n1Cc1ccc(CN)cc1` is reported as 0.42 (shake flask; PBS; pH 7.4).
With `COC(=O)[C@H](Cc1c[nH]cn1)NC(=O)CN(CCCc1ccccc1)CC(=O)O` the logD was -0.78 (shake flask; PBS; 2 h; pH 7.4).
`Fc1ccc(Nc2c(-c3ccccn3)nc3ccc(C4CC4)cn23)cc1` gave a logD of 2.9 (pH 7.4).
For `O=C(O)c1ccc(-n2nc(-c3ccccc3O)nc2-c2ccccc2O)cc1`, the logD was 0.9 (shake flask; PBS; pH 7.4).
`C[C@]1(C(=O)O)CSC(c2ccc(OCCCC(=O)O)cc2O)=N1` gave a logD of -2.21 (shake flask; aqueous buffer; pH 7.4).
For `CCCCc1nc2c(N)nc3ccccc3c2n1Cc1ccc(N)cc1`, the logD was 2.6 (shake flask; PBS; pH 7.4).
The logD of `CCCS(=O)(=O)Oc1ccc(-n2c(-c3ccc(Cl)cc3Cl)nc(C(=O)NN3CCCCC3)c2C)cc1` is reported as 4.6 (shake flask; aqueous buffer; pH 7.4).
`COC(=O)CN(CCCc1ccccc1)CC(=O)N[C@@H](Cc1c[nH]cn1)c1nc(C)no1` gave a logD of 1.52 (shake flask; PBS; 2 h; pH 7.4).
For `CC(C)Cc1ccc(C(C)C(=O)O)cc1` (stereo not drawn), the logD was 0.94 (shake flask; aqueous buffer; pH 7.5).
With `Cc1c(C(=O)NN2CCCCC2)nc(-c2ccc(Cl)cc2Cl)n1-c1ccc(OS(=O)(=O)CCCC(F)(F)F)cc1` the logD was 5.3 (shake flask; aqueous buffer; pH 7.4).
`CN1CCN(c2ccc3nc(-c4ccc5nc(-c6ccc(OCCCCNC(=O)[C@H](N)CS)cc6)[nH]c5c4)[nH]c3c2)CC1` gave a logD of 2 (shake flask; PBS; pH 7.4).
With `Cc1c(C(=O)N[C@@H]2CCCC[C@@H]2O)nc(-c2ccc(Cl)cc2Cl)n1-c1ccc(OS(=O)(=O)CCC(F)(F)F)cc1` (single isomer, unassigned) the logD was > 4.3 (shake flask; aqueous buffer; pH 7.4).
With `O=C(O)CN(CCCc1ccccc1)CC(=O)N[C@H](CO)Cc1c[nH]cn1` the logD was -1.3 (shake flask; PBS; 2 h; pH 7.4).
`Cc1c(C(=O)NN2CCCCC2)nc(-c2ccc(Cl)cc2Cl)n1-c1ccc(OS(=O)(=O)CCC(C)C)cc1` gave a logD of 5.3 (shake flask; aqueous buffer; pH 7.4).
The logD of `CN1CCN(c2ccc3[nH]c(-c4ccc5[nH]c(-c6ccc(O)cc6)nc5c4)nc3c2)CC1` is reported as 2.2 (shake flask; PBS; pH 7.4).
`Cc1c(C(=O)NN2CCCCC2)nc(-c2ccc(Cl)cc2Cl)n1-c1ccc(OCCC(F)(F)F)cc1` has a logD of 5.4 (shake flask; aqueous buffer; pH 7.4).
`COc1ccc2cc(CCC[18F])ccc2c1` gave a logD of 2.46 (shake flask; aqueous buffer; pH 7.4).
